Hits are enriched below; roughly 2.5% of the tested compounds scored in any of these assays.
SIRT5 inh: blocks human SIRT5 desuccinylation of peptide; Purified SirT5, succinyl-peptide AMC, trypsin-coupled fluorescence; 330,000 tested, 1.1% active; AID 652115; Q9NXA8; inhibition, % at 15 µM; in the data active means inhibition above about 15%; inconclusive means no clear call, values can overlap the other calls
PglD inh: inhibitors of Campylobacter jejuni PglD acetyltransferase; purified PglD enzyme, DTNB colorimetric CoA detection; inhibition, % at 12.5 µM; 360,000 tested, 0.098% active; AID 602405; in the data active means inhibition above about 16%, passing the limit was not always enough; inconclusive means no clear call, values can overlap the other calls
E-selectin induc: induces E-selectin expression in human endothelial cells. P16581. HUVEC E-selectin immunofluorescence imaging; normalized: neutral wells 0, TNF-alpha wells 100. activation, % at 7.58 µM. 260,000 tested, 0.37% active. AID 686992;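 active means mean E-selectin-positive cell signal at least 10% of the positive control, reached in at least 60% of replicates, without over 20% cell loss; inconclusive means no rule given, readout overlaps actives, possibly toxicity-flagged; inactive means the rest, including those meeting only one limit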
Target sequence (P16581 whole entry, looked up): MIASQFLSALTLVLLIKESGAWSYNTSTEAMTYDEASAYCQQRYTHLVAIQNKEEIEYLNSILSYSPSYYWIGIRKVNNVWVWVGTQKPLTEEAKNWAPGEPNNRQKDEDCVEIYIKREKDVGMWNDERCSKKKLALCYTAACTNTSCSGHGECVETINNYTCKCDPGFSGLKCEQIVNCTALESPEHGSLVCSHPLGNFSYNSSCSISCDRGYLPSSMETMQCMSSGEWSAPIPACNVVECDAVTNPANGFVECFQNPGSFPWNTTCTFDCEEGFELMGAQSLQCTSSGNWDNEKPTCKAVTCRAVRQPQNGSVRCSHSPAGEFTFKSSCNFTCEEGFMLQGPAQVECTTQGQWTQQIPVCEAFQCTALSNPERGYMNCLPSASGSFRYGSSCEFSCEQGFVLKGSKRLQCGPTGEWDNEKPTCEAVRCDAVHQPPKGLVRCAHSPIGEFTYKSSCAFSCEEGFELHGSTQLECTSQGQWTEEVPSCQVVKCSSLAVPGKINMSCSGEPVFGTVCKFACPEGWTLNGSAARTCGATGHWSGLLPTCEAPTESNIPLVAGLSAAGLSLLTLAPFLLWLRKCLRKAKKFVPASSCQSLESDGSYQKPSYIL
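Assay system: HUVEC primary endothelial cells. Input: 3,000 HUVEC seeded per well. Doses: one compound dose added by pin transfer. Read-out basis: % PE-positive cells. Benchmarks: TNF-alpha high, DMSO low. Detection: immunofluorescence imaging. Buffer or medium: EGM-2, gelatin.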
ERAP1 HTS inh: blocks human ERAP1 aminopeptidase activity; Q9NZ08; recombinant ERAP1, Leu-AMC fluorescence, 60 min; inhibition, % at 10.7 µM; 340,000 tested, 0.15% active;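 active means mean replicate inhibition of at least 30%, or all replicates individually reaching that 30% level; inactive means mean below 30% and not every replicate reaching it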;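 further: 0% = neutral control wells and 100% = L-leucinethiol positive control wells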
DENV2 CPE: protects cells from dengue virus 2 cytopathic effect | DENV2-infected cells, cytopathic effect rescue, plate reader | CPE inhibition, % at 9.99 µM | 350,000 tested, 1.7% active | AID 651640; in the data active means CPE inhibition above about 20%, passing the limit was not always enough; inconclusive means no clear call, values can overlap the other calls; tested in BHK-21 cells;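 further: 0% = median of neutral control wells and 100% = median of positive control wells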
* = called active by the depositor; ? = inconclusive; · = no result given.

SMILES	SIRT5 inh	PglD inh	E-selectin induc	ERAP1 HTS inh	DENV2 CPE
Cc1ccc(/C=C/C(=O)N2CCN(c3cccc(C(F)(F)F)c3)CC2)cc1	30*	·	·	2	1
Cc1ccc(-c2cnc3c(c2)C(=O)N([C@H](C)CO)C[C@@H](C)[C@@H](CN(C)Cc2ccccc2C(=O)O)O3)cc1	10	-3	·	-1	1
COC(=O)c1c(-c2ccc(OC)cc2)sc2cc3c(cc12)OCO3	·	4	·	5	20*
O=C(O)C1Nc2ccc(Br)cc2C2C=CCC12 (stereo not drawn)	·	7	·	·	·
C(=NN1CCCCCC1)c1ccc2ccccc2n1	-2	8	0	-2	-2
COc1ccc(C(=O)C2CCCN(S(=O)(=O)C(C)C)C2)c(C)c1 (stereo not drawn)	25*	·	·	2	-5
Cc1ccc(Nc2nnc(SCC(=O)c3c(N)n(C4CC4)c(=O)[nH]c3=O)s2)cc1C	-6	-4	-1	2	-2
CC(C)NC(=O)N(C)C[C@H]1Oc2ccc(NC(=O)CCN3CCOCC3)cc2C(=O)N([C@@H](C)CO)C[C@H]1C	1	-2	46*	-5	-3
CCN(C[C@H]1[C@@H](c2ccc(-c3ccccc3F)cc2)[C@@H](CO)N1C(C)=O)C(C)=O	22*	·	0	-4	5
C[C@@H]1CN([C@H](C)CO)C(=O)c2cc(NC(=O)c3ccncc3)ccc2O[C@@H](C)CCCCO[C@H]1CN(C)C	-1	0	0	-1	85*
COc1ccc(S(=O)(=O)Nc2ccc3c(c2)CC(=O)N([C@H](C)CO)C[C@@H](C)[C@@H](CN(C)Cc2ccc4c(c2)OCO4)O3)cc1	3	2	0	1	1
COC(=O)/C=C1\N/C(=N\c2nc(C)cc(C)n2)N(c2ccc(C)cc2)C1=O	0	·	466*	7	9
COc1ccc(OC(=O)Nc2ccc([N+](=O)[O-])cc2OC)cc1	-1	0	0	-3	1
COc1cc(CN(C)Cc2cccc3ccccc23)cc([N+](=O)[O-])c1O	-2	-7	0	0	42*
C[C@H](CO)N1C[C@H](C)[C@@H](CN(C)Cc2ccc(-c3ccccc3)cc2)Oc2ccc(NS(=O)(=O)c3ccc(F)cc3)cc2C1=O	4	1	1	-2	1
CCOc1ccc(CCNC(=O)COC(=O)CNS(=O)(=O)c2ccc(C)cc2)cc1OCC	1	-11	0	-1	2
Cc1noc(C)c1NC(=O)N(C)C[C@@H]1Oc2ccc(NC(=O)C3CCCCC3)cc2CC(=O)N([C@H](C)CO)C[C@H]1C	-3	1	0	1	2
COCC(=O)N1CCCCN2[C@@H](CO)[C@@H](c3ccc(-c4ccc(F)cc4)cc3)[C@@H]2C1	1	-5	0	-2	28*
CCC(=O)N1C[C@H](C)[C@@H](OC)CN(C)C(=O)c2cc(NC(=O)NC3CCCC3)ccc2OC[C@H]1C	·	·	1	-3	43*
COc1ccc(CN(CCNC(=O)CCCCC(=O)NCCN(Cc2ccc(OC)cc2)C(C)C)C(C)C)cc1	-2	·	·	-3	30*
COc1ccccc1-c1ccc([C@@H]2[C@@H]3CN(S(=O)(=O)c4ccc(-c5ccccc5)cc4)C[C@H]2N3)cc1	21*	·	-1	-5	1
CCCNC(=O)Nc1ccc2c(c1)C(=O)N(C)C[C@@H](OC)[C@H](C)CN(Cc1cncnc1)[C@@H](C)CO2	-3	-2	0	-1	·
COc1ccc(NC(=O)CC2SC(=Nc3ccccc3)NC2=O)cc1 (stereo not drawn)	·	3	·	·	·
CC1CCc2sc(C(=O)NN)cc2C1 (stereo not drawn)	-3	·	·	1	0
